According to ChEMBL document CHEMBL3414569, “Amino acid modified xanthone derivatives: novel, highly promising membrane-active antimicrobials for multidrug-resistant Gram-positive bacterial infections” (J Med Chem, 2015):
Values after ≈ are worked out from the molar mass of the structure shown.

Experiments:
Staphylococcus aureus [1] = assay: Antimicrobial activity against Staphylococcus aureus ATCC 29213 by broth macrodilution method; assay type: functional
Procedure, shortened: (§1)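 Broth macrodilution MIC in Mueller Hinton broth following CLSI guidelines. Inoculum was prepared by direct colony suspension from an 18−20 h tryptic soy agar plate.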

Staphylococcus aureus [2] = assay: Antimicrobial activity against Staphylococcus aureus ATCC 29213 infected in mouse cornea infection model assessed as reduction in viable bacterial count at 0.3% solution applied topically 5 times/day dosed 1 day after infection relative to control; assay type: functional
Procedure, shortened: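 Mouse cornea given three superficial 1 mm scratches on one eye under ketamine/xylazine, then 10 μL of S. aureus ATCC 29213 suspension (1 × 10^8 CFU/mL in USP phosphate buffer) applied topically. Treated topically 5 times/day from day 1 postinfection; PBS negative control; 4 mice/group killed on days 1, 2 and 3. Corneas homogenized in 0.9% NaCl with 0.25% BSA, plated in duplicate on TSA (48 h, 35 °C); log10 CFU/cornea.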

Staphylococcus aureus [3] = assay: Antimicrobial activity against Staphylococcus aureus ATCC 29213 at 0.5 times MIC measured after 17 passages by multistep passage drug resistance selection study relative to wild type Staphylococcus aureus ATCC 29213 before passage; assay type: functional
Procedure, shortened: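 Multipassage selection in S. aureus ATCC29213 across an eight-concentration dilution series. Growth was read after 20−22 h. Bacteria growing at 0.5 × MIC were repassaged into a fresh series, 17 passages in total. Resistance was defined as a more than 4-fold rise over the initial MIC.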

Staphylococcus aureus [4] = assay: Antimicrobial activity against Staphylococcus aureus DM4001 by broth macrodilution method; assay type: functional; procedure, shortened: as §1
Staphylococcus aureus [5] = assay: Antimicrobial activity against methicillin resistant Staphylococcus aureus DM21455 in presence of 4% BSA by broth macrodilution method; assay type: functional
Procedure, shortened: (§2)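 MIC by CLSI broth macrodilution in Mueller Hinton broth, with BSA added to the bacterial suspension at a final 4% w/v. Inoculum was made by direct colony suspension from an 18−20 h tryptic soy agar plate.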

Staphylococcus aureus [6] = assay: Antimicrobial activity against Staphylococcus aureus ATCC 29213 in presence of 4% BSA by broth macrodilution method; assay type: functional; procedure, shortened: as §2
Staphylococcus aureus [7] = assay: Antimicrobial activity against Staphylococcus aureus ATCC 29213 in absence of 4% BSA by broth macrodilution method; assay type: functional; procedure, shortened: as §1
Staphylococcus aureus [8] = assay: Antimicrobial activity against methicillin resistant Staphylococcus aureus DM21455 in absence of 4% BSA by broth macrodilution method; assay type: functional; procedure, shortened: as §1
Staphylococcus aureus [9] = assay: Antimicrobial activity against methicillin resistant Staphylococcus aureus DM21455 by broth macrodilution method; assay type: functional; procedure, shortened: as §1
Bacillus cereus = assay: Antimicrobial activity against Bacillus cereus ATCC 11778 by broth macrodilution method; assay type: functional
Procedure, shortened: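 CLSI broth macrodilution in Mueller Hinton broth. Inoculum was made by direct colony suspension from colonies on an 18−20 h tryptic soy agar plate. The value is the MIC.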

[10] = Induction of hemolysis in New Zealand white rabbit RBC after 1 hr; assay type: cell-based, Oryctolagus cuniculus, Erythrocyte; details: New Zealand white, red blood cells (RBC)
Procedure, shortened: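 Fresh red blood cells isolated from New Zealand white rabbits. Lysis measured over a compound concentration series; HC50 taken as the concentration lysing 50% of RBCs.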

Staphylococcus aureus [11] = assay: Antimicrobial activity against methicillin resistant Staphylococcus aureus DM09809R by broth macrodilution method; assay type: functional; procedure, shortened: as §1
[12] = Selectivity index, ratio of HC50 for induction of hemolysis in New Zealand white rabbit RBC to MIC for Staphylococcus aureus DM21455
[13] = Selectivity index, ratio of HC50 for induction of hemolysis in New Zealand white rabbit RBC to MIC for Staphylococcus aureus DM4001
[14] = Selectivity index, ratio of HC50 for induction of hemolysis in New Zealand white rabbit RBC to MIC for Staphylococcus aureus DM09809R
[15] = Selectivity index, ratio of HC50 for induction of hemolysis in New Zealand white rabbit RBC to MIC for Bacillus cereus ATCC 11778

Compound | MIC (Staphylococcus aureus [4]) [µg/mL] | MIC (Staphylococcus aureus [9]) [µg/mL] | MIC (Bacillus cereus) [µg/mL] | HC50 at 1 h [10] [µg/mL] | MIC (Staphylococcus aureus [11]) [µg/mL] | further results
COc1c(N2CCNC(C)C2)c(F)cc2c(=O)c(C(=O)O)cn(C3CC3)c12 (stereo not drawn) [GATIFLOXACIN] |  |  |  |  |  | MIC (Staphylococcus aureus [1]): 0.1 µg/mL (≈ 0.266 µM); Ratio (Staphylococcus aureus [2]): 2.06; Ratio (Staphylococcus aureus [3]): 64
COc1c(O)cc2oc3cc(O)c(CCC(C)C)c(O)c3c(=O)c2c1CCC(C)C | 50 (≈ 121 µM) |  |  |  |  | 
CCCCCCCCCC(=O)N[C@@H](Cc1c[nH]c2ccccc12)C(=O)N[C@H](CC(N)=O)C(=O)N[C@@H](CC(=O)O)C(=O)N[C@@H]1C(=O)NCC(=O)N[C@@H](CCCN)C(=O)N[C@@H](CC(=O)O)C(=O)N[C@H](C)C(=O)N[C@@H](CC(=O)O)C(=O)NCC(=O)N[C@H](CO)C(=O)N[C@@H]([C@H](C)CC(=O)O)C(=O)N[C@@H](CC(=O)c2ccccc2N)C(=O)O[C@@H]1C |  |  |  |  |  | MIC (Staphylococcus aureus [5]): 6.25 µg/mL; MIC (Staphylococcus aureus [6]): 6.25 µg/mL; MIC (Staphylococcus aureus [7]): 0.39 µg/mL (≈ 0.241 µM); MIC (Staphylococcus aureus [8]): 0.39 µg/mL (≈ 0.241 µM)
COC(=O)C(CCCCN)NC(=O)COc1cc2oc3cc(OCC(=O)NC(CCCCN)C(=O)OC)c(OC)c(CC=C(C)C)c3c(=O)c2c(O)c1CC=C(C)C (stereo not drawn) | 6 (≈ 7.4 µM) | 12 (≈ 14.8 µM) | 12 (≈ 14.8 µM) | 39 | 6 (≈ 7.4 µM) | 
COc1c(OCCCCBr)cc2oc3cc(OCCCCBr)c(CCC(C)C)c(O)c3c(=O)c2c1CCC(C)C | > 50 |  |  |  |  | 
COc1c(O)cc2oc3cc(O)c(CC=C(C)C)c(O)c3c(=O)c2c1CC=C(C)C [MANGOSTIN] | 2 (≈ 4.87 µM) | 2 (≈ 4.87 µM) | 2 (≈ 4.87 µM) |  | 2 (≈ 4.87 µM) | Selectivity Index [12]: 5; Selectivity Index [13]: 5; Selectivity Index [14]: 5; Selectivity Index [15]: 5
CCN(CC)CCCCOc1cc2oc3cc(OCCCCN(CC)CC)c(OC)c(CCC(C)C)c3c(=O)c2c(O)c1CCC(C)C | 3 (≈ 4.48 µM) |  |  |  |  | 
CCn1cc(C(=O)O)c(=O)c2cc(F)c(N3CCNCC3)cc21 [NORFLOXACIN] |  |  |  |  |  | MIC (Staphylococcus aureus [1]): 2 µg/mL (≈ 6.26 µM); Ratio (Staphylococcus aureus [3]): 64
H-GIGKFLKKAKKFGKAFVKILKK-NH2 [PEXIGANAN] | 12.5 | 12.5 | 12.5 | 120 | 25 | Selectivity Index [12]: 2; MIC (Staphylococcus aureus [5]): 200 µg/mL; MIC (Staphylococcus aureus [6]): 200 µg/mL; Selectivity Index [13]: 2; MIC (Staphylococcus aureus [7]): 12.5 µg/mL; Selectivity Index [14]: 2; Selectivity Index [15]: 2; MIC (Staphylococcus aureus [8]): 12.5 µg/mL
COc1c(OCC(=O)O)cc2oc3cc(OCC(=O)O)c(CC=C(C)C)c(O)c3c(=O)c2c1CC=C(C)C | > 50 | > 50 | > 50 | > 400 | > 50 | 
